{"source": "the RNAGym collection of RNA variant scans (doi:10.1126/science.aae0568)", "parents": {"B1": {"name": "tRNA (parent)", "chain": "GUUCCGUUGGCGUAAUGGUAACGCGUCUCCCUCCUAAGGAGAAGACUGCGGGUUCGAGUCCCGUACGGAACG"}}, "note": "Variants at the floor of the assay were thinned out."}
{"variants_of": "B1", "test": "yeast fitness relative to wild type (ratio to wild type); higher = fitter; tRNA-Arg(CCU), competitive growth, 37 C, YPD", "summary_of_the_method": "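Gene amplicons from the start population and from each of six end populations were read by 100-nucleotide paired-end sequencing. Those end populations came from pooled Saccharomyces cerevisiae strains carrying tRNA-Arg(CCU) gene variants at the native locus, competed in YPD at 37°C for 24 hours. Fitness relative to wild type was worked out from changes in genotype frequencies. Genotypes needed ≥ 100 starting reads, and estimates < 0.5 were set to 0.5.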"}
{"variant": "GUUCCGUUGGCGUAAUGGUAACGCGUCUCCCUCCUAAGGAAAAGACUGCGAGUUCGAGUCCCGUACGGAACG", "note": "[G41A G51A]", "yeast fitness": 0.664}
{"variant": "GUUCCGUAGGCGUAAUGGUAACGCGUCUCCCUCCUAAGGAGAAGACAGCGGGUUCGAGUCCCGUACGGAACG", "note": "[U8A U47A]", "yeast fitness": 0.619}
{"variant": "GCUCCGUUGGCGUAAUGGUAACGCCUCUCCCUCCUAAGGAGAAGACUGCGGGUUCGAGUCCCGUACGGAGCG", "note": "[U2C G25C A70G]", "yeast fitness": 0.978}
{"variant": "GUUCCGUUGGAGUAAUGGUGACGCGUCUCCCUCCUAAGGAGAAGACUGCGGGUUUGAGUCACGUACGGAACG", "note": "[C11A A20G C55U C61A]", "yeast fitness": "≤ 0.5"}
{"variant": "GUUCGGUUGGCGUAAUGGUAACGCGUCUCCCUCCUAAGGAGAAGACCGCGGGUUCGAGUCACGUACGUAACG", "note": "[C5G U47C C61A G68U]", "yeast fitness": "≤ 0.5"}
{"variant": "GUUCCGUUGGCGUAAUGGUAACGCGUCUCCCUCCUAAGGAGAAGACUCCGCGUUCGUGUCCCGUACGCAACG", "note": "[G48C G51C A57U G68C]", "yeast fitness": "≤ 0.5"}
{"variant": "GUUCCGUUGGCGUAAUGGUAACCCGUCUCCCACCUAAGGAGAAGACUGAGGGUGCGAGUCCCGUACGGAACG", "note": "[G23C U32A C49A U54G]", "yeast fitness": "≤ 0.5"}
{"variant": "GUUACGUUGGCGUAAUGGUAACCCGUCUCCCUCCUAAGGAGAAGACUGCGGGUUCGAGUCAUGUAUGGAACG", "note": "[C4A G23C C61A C62U C66U]", "yeast fitness": "≤ 0.5"}
{"variant": "GUUCCGUUGGCGUAAUGGUAAGGCGUCUCCCUCCUAAGGAGUAGACUGCGGGUUCGAGUCCAGUACGGAACG", "note": "[C22G A42U C62A]", "yeast fitness": "≤ 0.5"}
{"variant": "GUUCCGUUGGCGAAAUGGUAACGCGUCUGCCUCCUAAGGAGCAGACUGCGGGUUCGAGUCCGGUACGGAACG", "note": "[U13A C29G A42C C62G]", "yeast fitness": "≤ 0.5"}
{"variant": "GUUCCGUUGGCGUAAUGGUAACGCGACUCUCUCCUAUGGAGAAGACUGCGGGUUCGAGUCCCGUACGGAACG", "note": "[U26A C30U A37U]", "yeast fitness": "≤ 0.5"}
{"variant": "GUUCCGUAGGCGUAAUGGUAACGUGUCCCCCUCCUAAGGCGAAGACUGCGGGUUCGAGUCCCGUACGGAACG", "note": "[U8A C24U U28C A40C]", "yeast fitness": "≤ 0.5"}
{"variant": "GUUACGUUGGCGUAAUGGUGACGCGUCUCCCUCCUAAGGAGAAGACUGCGGGUUCGAGUACCGUACGGACCG", "note": "[C4A A20G C60A A70C]", "yeast fitness": "≤ 0.5"}
{"variant": "GUUCCGCUGGCGUAAUGGUAACGUGUCUCCAUCCUAAGGAGGAGACUGCGGGUAGGAGUCCCGUACGGAACG", "note": "[U7C C24U C31A A42G U54A C55G]", "yeast fitness": "≤ 0.5"}
{"variant": "GUUCCGUUGGCGUAAUGGUACCGAGUCUCCCUCCUAAGAAGAAGACUGCGGGUUCCAGUCCCGUACGGUACG", "note": "[A21C C24A G39A G56C A69U]", "yeast fitness": "≤ 0.5"}
{"variant": "GUUCCGUUGGCGUAAGGGUAACGCGUCUCCCUCCUACGGAGAAGACUGCGGGUUCGAGUCCCGUAAGGAACG", "note": "[U16G A37C C66A]", "yeast fitness": "≤ 0.5"}
{"variant": "GUUCCGUUGGCGUAAUGGUAACGCGUCUCCCUCUUAAGGAGAAGCCUGCGGAUUCGAGUCCCGUGCGGAACG", "note": "[C34U A45C G52A A65G]", "yeast fitness": 0.688}
{"variant": "GUUCCGUUGGCGUAAUGGUAACGCGUCUCCCUCCUAAGGAGAAGACUACGGGUUAGAGUGCCGUACGGAACG", "note": "[G48A C55A C60G]", "yeast fitness": 0.513}
{"variant": "GUUCCGUUGGCGUAAUGGUUACGCGUGUCCCUCAUAAGGAGAAGAGUGCGGGUUAGAGUCCCGUACGGAACG", "note": "[A20U C27G C34A C46G C55A]", "yeast fitness": "≤ 0.5"}
{"variant": "GAUCCGUUGGCGUAAUGGUAACGCGUCUCCCUCCUAAGGAGCAGACUGCGGGUUCGAGUCCCGUACGGAACG", "note": "[U2A A42C]", "yeast fitness": 0.818}
{"variant": "GUUCUGUUGGAGUAAUGGUAACGCGACUUAUUCCUAAGGAGAAGACUGCGGGUUCGAGUCCCGUACGGAACG", "note": "[C5U C11A U26A C29U C30A C31U]", "yeast fitness": "≤ 0.5"}
{"variant": "GUUGCGUUGGCGUAAUGGUAGCGCGUCUCCCUCCUAAGGAGAAGACUGCGGGUUCGAGUCCCGUACCGAACG", "note": "[C4G A21G G67C]", "yeast fitness": 0.631}
{"variant": "GUUCCGUUGGCGUAAAGGUAACGCGUCUCCCUCCUAAGGAGAAGAUUGCGGGUUCGAGUCCCGUACGGAACG", "note": "[U16A C46U]", "yeast fitness": 1.04}
{"variant": "GUUCCGUUGGCGUAAUGGUAACGCGUCUCCCUCCUUAGGAGAAGACUAAGGGUUCGAGUCCCGUACGAAACG", "note": "[A36U G48A C49A G68A]", "yeast fitness": "≤ 0.5"}
{"variant": "GUUCCGUUGGCGUAAUGGUAAUGCGUCUCCCUCCUAAGGAGACGACUGCGGGUUCGAGUCCCGUACGGAACG", "note": "[C22U A43C]", "yeast fitness": 0.712}
{"variant": "GUACCGUUGGCGUAAUGGUAACGCGUCUCCCUCCUAAGGAGAGGACUGCGGGUUCGAGUCCCGUACGGAACG", "note": "[U3A A43G]", "yeast fitness": 0.919}
{"variant": "GUUCCGUUGGCGUAACGGUAACGCGUCUCCCUCCUAAGGAGAAGACUGGGGGUUGGAGUACAGUACGAUACG", "note": "[U16C C49G C55G C60A C62A G68A A69U]", "yeast fitness": "≤ 0.5"}
{"variant": "GUUCCGAUGGCGUAAUGGUAACGGGUCUGUCUCCUAAGGCGAAGACUGCGGGUUCGAGUCCCGUACGGAACG", "note": "[U7A C24G C29G C30U A40C]", "yeast fitness": 0.96}
{"variant": "GUUCCGUUGGCGUAAUGGUAGCGCGUCUCCCUCCUAAGGAGACGACUGCGGGUUCGAGUCCCGUACGGAACG", "note": "[A21G A43C]", "yeast fitness": 0.966}
{"variant": "GUUCCGUUGGCGUAAUGGUUACGCGUCUCCCUCGUAAGGAGGUGACUGCGGGUUCGAGUCCCAUGCGGAACG", "note": "[A20U C34G A42G A43U G63A A65G]", "yeast fitness": "≤ 0.5"}
{"variant": "GUUCGGCUGGCGUAAUGGUAACGGGUCUCCCUCCUAAGGAGACGACUGCGGGUUCGAGUCCCGUACGGAACG", "note": "[C5G U7C C24G A43C]", "yeast fitness": 0.629}
{"variant": "GUUCCGUUGGCGUAAUGGUAAUGCGUCUCCCUCCUAAGGAGAAGACUGCGGGUUCGAGUCCCGUACUGAACG", "note": "[C22U G67U]", "yeast fitness": 0.808}
{"variant": "GUUCCGUUGGCGUAAUGGAAACGCGUCUCCCUCCUAAGGAGAAGACCGCGGGUUCGAGUCCCGUAUGGAACG", "note": "[U19A U47C C66U]", "yeast fitness": 0.751}
{"variant": "GUUCCGAUGGCGUAAUGGUAACGCGUCUCCCUCCUAAGGAGAAGACUACGGGUUCGAGCCACAUACGGAACG", "note": "[U7A G48A U59C C61A G63A]", "yeast fitness": "≤ 0.5"}
{"variant": "GUUCCGUUGGCGUCAUGGCAACGCGUCUCCCUCUUAAGGAGAAGACUGCGGGUUCGAGUCCCGUACGGAACG", "note": "[A14C U19C C34U]", "yeast fitness": "≤ 0.5"}
{"variant": "GUUCCGUUGGCGUAAUGGUAACGCGAUUCCCUGCUUAGGAGAAGACUGCAGGUUCGAGUCCCGUACGGAACG", "note": "[U26A C27U C33G A36U G50A]", "yeast fitness": "≤ 0.5"}
{"variant": "GUUCCGUUGGCGUAAUGGUAACGCGUCUACCUCCUCAGGAGAAGACUGCGGGUUCGAGUCCCGUACGAAACG", "note": "[C29A A36C G68A]", "yeast fitness": "≤ 0.5"}
